Common to all, as to assay type: functional
Experiment [1] has as its system Corynebacterium glutamicum. The experiment can be described thus: Antitubercular activity against Corynebacterium glutamicum ATCC 13032. An outline of the steps:
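Grown in 7H9 medium; susceptibility determined by resazurin reduction. MIC99 is the lowest drug concentration preventing growth of 99% of cells.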

The test system of experiment [2] is Mycobacterium tuberculosis. The experiment can be described thus: Antitubercular activity against Mycobacterium tuberculosis H37Rv.
Experiment [3] concerns Mycolicibacterium smegmatis. In words: Antitubercular activity against Mycobacterium smegmatis mc2 155. As to conditions: str. MC2 155.
In experiment [4] the test system is Plasmodium berghei. The experiment can be described thus: Antiparasitic activity against Plasmodium berghei infected in mice (Mus musculus) assessed as reduction of parasitaemia at 50 mg/kg, intraperitoneally administered 4, 24, 48, 72 hrs post infection measured 24 hrs of last treatment on day 4 relative to control. The conditions noted are these: route intraperitoneal. Set-up: scale not given: the % may be the effect or the level left. The method in brief: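 Compounds formulated in DMSO/water and given i.p. at 50 mg/kg, 4 doses, to P. berghei-infected mice. Parasitaemia measured by FACS on day 4 post infection, 24 h after the last dose. Activity is the difference in mean % parasitaemia between control (n = 5 mice) and treated groups, as % of control. Mean survival time was also recorded.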

Experiment [5] relates to Plasmodium berghei. In words: Antiparasitic activity against Plasmodium berghei infected in mice (Mus musculus) assessed as survival days at 50 mg/kg, intraperitoneally administered 4, 24, 48, 72 hrs post infection. The conditions noted are these: route intraperitoneal. An outline of the steps:
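Infected mice received the compounds formulated in DMSO/water, given i.p. as 4 × 50 mg/kg. Parasitaemia was measured by FACS on day 4 post infection, 24 h after the last treatment. Activity was taken as the reduction in mean % parasitaemia versus the untreated control group (n = 5 mice). Mean survival time in days was recorded.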

Among the data in ChEMBL document CHEMBL1157552, “Antimalarial and antitubercular nostocarboline and eudistomin derivatives: synthesis, in vitro and in vivo biological evaluation” (Bioorg Med Chem, 2010) are MIC99, Activity and Survival values, retold here.

With `Clc1ccc2[nH]c3c[n+](CCCCCC[n+]4ccc5c(c4)[nH]c4ccc(Cl)cc45)ccc3c2c1.[Br-].[Br-]`, the MIC99 in experiment [1] amounted to 8 µM; in experiment [2] it was 8 µM; in experiment [3], 20 µM. Besides, the Activity in the experiment with Plasmodium berghei [4] was determined as 0%.
As for `Clc1ccc2[nH]c3c[n+](Cc4ccc(-c5ccc(C[n+]6ccc7c(c6)[nH]c6ccc(Cl)cc67)cc5)cc4)ccc3c2c1.[Cl-].[Cl-]`, the MIC99 in experiment [1] is above 15 µM; in experiment [2], above 15 µM; in experiment [3] it was 152 µM. The Activity in the experiment with Plasmodium berghei [4] is reported as 0%.
For the molecule `Clc1ccc2[nH]c3c[n+](CCOCC[n+]4ccc5c(c4)[nH]c4ccc(Cl)cc45)ccc3c2c1.[Cl-].[Cl-]`, the results for the MIC99 in experiment [1], in experiment [2] and in experiment [3] were 9 µM, 18 µM and 46 µM, respectively. The Activity in the experiment with Plasmodium berghei [4] is listed as 2.6%.
Take `C[n+]1ccc2c(c1)[nH]c1ccc(Cl)cc12.[I-]` [NOSTOCARBOLINE]: the MIC99 in experiment [1] is above 29 µM; in experiment [2], above 29 µM; in experiment [3] it was 290 µM. Moreover, the Survival in the experiment on Plasmodium berghei [5] was 7.3 days. Besides, in the experiment on Plasmodium berghei [4], the Activity came out at 49.6%.

The term MIC99 denotes the lowest concentration that inhibits either 99% of growth or 99% of the strains tested, depending on the study.
